# According to PubChem BioAssay AID719 (SRMLSC, 2007):
# Hit rate of the full screen: of about 85,000 compounds, about 940 (1.1%) were called active.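 The calls were made as follows: active = viability at or below 50% in the single dose screen; inactive = viability above 50%.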 Shown is part of a subset that was picked to be rich in actives.
# Test: antiproliferative effect on LL 47 fibroblasts – human, LL 47 cells, CellTiter-Glo luminescence, primary screen (AID 719);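 also: compound exposure lasted 72 h before the ATP readout; 100% = median luminescence of untreated cell-only wells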
# Details: LL 47 human lung fibroblast viability, ATP luminescence; at 10 µM; active compounds read low
# Outline: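 test system = LL 47 human lung fibroblasts | amount = 1,150 fibroblasts seeded per well | medium = 15% FBS in IMEM | times = overnight cell rest, 72 h compound treatment at 37 °C | measured by = CellTiter-Glo luminescence measuring cellular ATP | read-out = viability percentage against median untreated-cell control | benchmarks = cell-only wells, no compound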
row,Structure (SMILES),viability
1,Fc1ccc(-n2c(Cc3ccccc3)nnc2SCc2nc(-c3ccc(Cl)cc3)no2)cc1,111% (inactive)
2,COc1cccc(NC(=O)Cc2ccc(C)cc2)c1,91.5% (inactive)
3,COCCCn1c(SCC(=O)Nc2ccccc2)nnc1-c1ccncc1,108% (inactive)
4,Cn1c(=O)n(C)c2cc(C(=O)Nc3ccc4c(c3)OCO4)ccc21,48.5% (active)
5,O=C(Nc1cccc(NC(=O)c2ccco2)c1)c1cnccn1,103% (inactive)
6,O=C(NCc1cccnc1)Nc1ccccc1F,96.7% (inactive)
7,COc1ccc(NC(=O)/C(Cl)=C(/Cl)S(=O)Cc2ccc(C)cc2)cn1 (stereo unspecified),1.6% (active)
8,CCOC(=O)c1c(N=CN(C)C)c(C#N)c2n1CCCC2,98.2% (inactive)
9,COc1ccc(C(=O)Nc2ccc(F)cc2F)cc1,99.5% (inactive)
10,CCCn1nnc2sc3c(c2c1=O)CCC(C)C3 (stereo unspecified),88.2% (inactive)
11,Cc1nc2ccccc2c(=O)n1CCCn1ccnc1,100% (inactive)
12,CC1CCN(C(=O)c2cc3nc(C4CC4)cc(C(F)(F)F)n3n2)CC1,96.3% (inactive)
13,CCOC(=O)N1CCN(S(=O)(=O)c2ccc(C(=O)Nc3ccc(F)cc3F)cc2)CC1,47.5% (active)
14,O=C(Cn1cnc2c(nnn2Cc2ccc(F)cc2)c1=O)NCc1ccc2c(c1)OCO2,93.2% (inactive)
15,Cc1sc2nc(SCC(N)=O)n(C)c(=O)c2c1C,93.8% (inactive)
16,COc1ccc(C)c(Cn2c(-c3nonc3N)nc3ccccc32)c1,42.2% (active)
17,CCn1c(=O)c(=O)n(CC)c2cc(S(=O)(=O)N3CCc4ccccc43)ccc21,70.5% (inactive)
18,Cc1cc(C)c2c(n1)nn1c(N3CCN(c4cccc(Cl)c4)CC3)cc(C)nc21,36.8% (active)
19,C/C(=N\NC(=O)c1ccc(C)cc1)C1C(=O)c2ccccc2C1=O,103% (inactive)
20,CCOc1ccc(Cn2nnc(C(=O)Nc3ccc(OC)cc3OC)c2N)cc1,81.2% (inactive)
21,CC(C)Cc1nc(N2CCOCC2)c(C#N)c2c1CCC2,90.7% (inactive)
22,Cc1ccc(C)c(NC2=NCC(=O)N2c2ccc3c(c2)OCCO3)c1,120% (inactive)
23,Cc1cc(Cl)c(S(=O)(=O)N(C)C)cc1OCC(N)=O,101% (inactive)
24,CC/C(O)=N\S(=O)(=O)c1ccc(N=NN(C)C)cc1,97.5% (inactive)

row,Structure (SMILES),viability
1,O=C1CCCCC(=O)c2ccccc2N1,96.7% (inactive)
2,CCOC(=O)c1sc(C)c2c1NC(C)(c1cccc3ccccc13)NC2=O (stereo unspecified),78.7% (inactive)
3,COc1ccc(Br)cc1CN1CCN(C(=O)c2cccc(OC)c2OC)CC1,94.1% (inactive)
4,COc1ccc(CN(CC(=O)NC2CCCC2)C(=O)CCC(=O)Nc2cc(C)on2)cc1,101% (inactive)
5,CCCCCCc1cc2cc(-c3nnc(-c4cccc(OC)c4)o3)c(=O)oc2cc1O,64.8% (inactive)
6,COc1ccc(-c2nnc(SCc3cccnc3)o2)cc1,105% (inactive)
7,COc1ccc(C(=O)Nc2ccc3c(c2)OCO3)cc1OC,100% (inactive)
8,Cc1ccoc1C(=O)Nc1cccc(Oc2ccccc2)c1,103% (inactive)
9,COC(=O)C1=C(C(=O)OC)C2(OC1c1ccc(Br)cc1)C(=O)c1ccccc1C2=O (stereo unspecified),105% (inactive)
10,COCCn1c(SCc2nnc(-c3ccc(OC)c(OC)c3)o2)nc2sc3c(c2c1=O)CCC3,99.8% (inactive)
11,COc1ccc(CC(=O)Nc2ccc(-c3nnc(-c4ccccc4)o3)cc2)cc1,105% (inactive)
12,Cn1c(NC(=O)c2ccc3c(c2)OCO3)cc(=O)n(C)c1=O,97% (inactive)
13,O=C(CSc1nnc(-c2ccccn2)n1-c1ccccc1)Nc1ccc2c(c1)OCO2,89.6% (inactive)
14,O=C(c1cccc(S(=O)(=O)N2CCOCC2)c1)N1CCOCC1,104% (inactive)
15,CC(c1ccco1)N(C(=O)Nc1ccccc1)C1CCCCC1 (stereo unspecified),97.3% (inactive)
16,CCCc1[nH]nc2c1C(c1ccc(Br)s1)C(C#N)=C(N)O2 (stereo unspecified),33.5% (active)
17,CN(C)S(=O)(=O)c1ccc(N2CCCC2)c(C(=O)NCc2ccccc2)c1,98.3% (inactive)
18,CCOc1ccc(NS(=O)(=O)c2ccc(OCC(=O)NCCCOC)cc2)cc1,40.2% (active)
19,COc1ccc(C)cc1S(=O)(=O)NCCc1ccccc1,97.6% (inactive)
20,O=C(NCCCn1ccnc1)Nc1ccc(Cl)cc1Cl,102% (inactive)
21,CCOC(=O)c1ccc2c(c1)nc(C)n2CC,103% (inactive)
22,CC1=NN(/C(=N\c2nnc(C)s2)Nc2ccccc2)[C@H](c2ccc(C)cc2)S1,89.1% (inactive)
23,C=CCO/N=C(\C)c1c(O)c(C)c(-c2ccccc2)n(-c2ccccc2)c1=O,99.4% (inactive)
24,Cc1cc(=O)oc2cc(OCC3CC(c4ccccc4Cl)=NO3)ccc12 (stereo unspecified),47.8% (active)

row,Structure (SMILES),viability
1,Cc1ccc(C(=O)NCC2CCCO2)o1 (stereo unspecified),101% (inactive)
2,CN1CCN(CC(=O)Nc2sc3c(c2C#N)CCC(C(C)(C)C)C3)CC1 (stereo unspecified),2.62% (active)
3,CS(=O)(=O)n1nc(-c2ccccc2)nc1NCc1ccco1,105% (inactive)
4,Cc1ccc(/C=N/NC(=O)C2=NNC(c3ccccc3)(c3ccccc3)C2)c(O)c1,19.2% (active)
5,CCOC(=O)N1CCN(C(=O)c2n[nH]c(=O)c3ccccc23)CC1,97.5% (inactive)
6,CN(C)CCNC(CC(=O)Nc1ccc(Cl)c(Cl)c1)C(=O)O (stereo unspecified),102% (inactive)
7,CCOc1ccc(S(=O)(=O)Nc2ccc(S(=O)(=O)Nc3cc(OC)ccc3OC)cc2)cc1,105% (inactive)
8,Cc1nc(SCC(=O)Nc2cc(C)on2)c2c3c(sc2n1)CCCC3,94.8% (inactive)
9,COc1cccc(-c2nnc(NC(=O)c3ccc(S(=O)(=O)N(CC(C)C)CC(C)C)cc3)o2)c1,8.59% (active)
10,CNc1nc(SC)nc(N(C#N)CC(=O)OC)n1,107% (inactive)
11,Clc1cccc(N=C2NN=C(c3ccc4c(c3)OCCO4)CS2)c1,101% (inactive)
12,CCc1ccc2c(c1)C1(NN=C(c3ccccc3)S1)C(=O)N2 (stereo unspecified),32.1% (active)
13,CCCCN(CCCC)C(=O)CCS(=O)(=O)c1ccc2c(c1)n(C)c(=O)c(=O)n2C,96.8% (inactive)
14,CCCCOc1ccc(N(CC(=O)NCC2CCCO2)C(=O)CCC(=O)Nc2cc(C)ccn2)cc1 (stereo unspecified),91.1% (inactive)
15,Cc1nc(SCC(=O)Nc2cc(C)on2)c2c(C)c(C)sc2n1,99.4% (inactive)
16,O=C(Cn1c(-c2cscn2)nc2ccccc21)Nc1ccc(Cl)cc1,90.7% (inactive)
17,CC(C)(C)C1CCc2c(sc3nc(SCC(N)=O)nc(N)c23)C1 (stereo unspecified),99% (inactive)
18,O=c1c2ccccc2nc(N/N=C/c2ccccc2)n1O,99.1% (inactive)
19,N#CC1=C(N)N(c2ccccc2)C2=C(C(=O)CCC2)C1c1ccccc1 (stereo unspecified),93.1% (inactive)
20,CCOC(=O)CSc1nnc(CNC(=O)c2ccco2)n1-c1ccc(F)cc1,103% (inactive)
21,CC1=C(C(=O)Nc2ccccc2)C(c2ccco2)C(C#N)=C(SCC(N)=O)N1 (stereo unspecified),88.2% (inactive)
22,Cc1cc(C)c2c(n1)nn1c(-n3ccnc3)cc(C)nc21,101% (inactive)
23,CCCCNS(=O)(=O)c1ccc(S(=O)(=O)n2cnc3ccccc32)cc1,107% (inactive)
24,CC1=CC(C)(C)Nc2ccc(OC(=O)CN3C(=O)C4CCCCC4C3=O)cc21 (stereo unspecified),39.7% (active)

row,Structure (SMILES),viability
1,O=C(Cc1cccc2ccccc12)Nc1ccc2oc(-c3ccccc3)nc2c1,99% (inactive)
2,CCOc1ccc(N=C2NC(=O)S/C2=C\c2ccc(O)cc2)cc1,102% (inactive)
3,C=C1c2cc(CC)ccc2NC(=O)N1c1ccc(C)cc1,102% (inactive)
4,COc1ccc(Nc2oc(-c3ccccc3Cl)nc2C#N)cc1,23.1% (active)
5,CCOc1cc(N2CCOCC2)c(OCC)cc1NC(=O)COc1cccc2cccnc12,31% (active)
6,Cc1ccc(-n2c(SCC(=O)Nc3ccc4c(c3)OCO4)nnc2-c2ccccn2)cc1,42.1% (active)
7,O=C(Cn1c(=O)sc2ccccc21)Nc1nc2c(s1)CCCC2,100% (inactive)
8,COc1ccc(-c2cc(C(F)(F)F)nc(NCc3cccnc3)n2)cc1,87.3% (inactive)
9,Cc1nn(Cc2ccccc2)c2c1C(c1ccccc1)C(C#N)=C(N)O2 (stereo unspecified),98.6% (inactive)
10,CC(=O)CCS(=O)(=O)c1ccc(C)c(C)c1,32.5% (active)
11,CCC(=O)Nc1sc(C(=O)N2CCCCC2)c(C)c1C#N,98% (inactive)
12,CC[C@]1(O)CC2CN(CCc3c([nH]c4ccccc34)[C@@](C(=O)OC)(c3cc4c(cc3OC)N(C=O)[C@H]3[C@@](O)(C(=O)OC)[C@H](OC(C)=O)[C@]5(CC)C=CCN6CC[C@]43[C@@H]65)C2)C1 (stereo partly specified),44.6% (active)
13,CCOc1ccccc1NC(=O)C1CCCN(C(=O)Nc2ccccc2)C1 (stereo unspecified),106% (inactive)
14,OC(CNCC1CCCO1)Cn1c2ccc(Br)cc2c2cc(Br)ccc21 (stereo unspecified),2.96% (active)
15,CC(=O)Oc1cc2c(C(=O)NCCN3CCOCC3)c(C)oc2c2ccccc12,8.08% (active)
16,CCN1CCN(C(c2cccnc2)c2cc(Cl)c3cccnc3c2O)CC1 (stereo unspecified),75.3% (inactive)
17,CC(=O)NC1=NN(C(C)=O)C(C)(c2ccc(Cl)s2)S1 (stereo unspecified),67.1% (inactive)
18,O=C(CSc1nc2cccnc2n1Cc1ccccc1)N1CCc2ccccc21,104% (inactive)
19,Cc1cccc(OCCCC(=O)Nc2ccc(S(=O)(=O)N3CCCC3)cc2)c1,98.6% (inactive)
20,Nc1nonc1-c1nc2ccccc2n1CCC(=O)O,104% (inactive)
21,CC1CCc2c(sc3nc4n(c(=O)c23)CCS4)C1 (stereo unspecified),104% (inactive)
22,CC(=O)Oc1ccc(NC(=O)CCC2CCCCC2)c(C(=O)O)c1,93.2% (inactive)
23,CCNC(=O)NC(=O)C(C)OC(=O)c1cc(S(=O)(=O)N2CCCCCC2)ccc1OC (stereo unspecified),94.5% (inactive)
24,Cc1ccc(OCC(=O)N/N=C\c2ccco2)c(C)c1,108% (inactive)
